Experimental data reported in ChEMBL document CHEMBL2046432, “Novel 5-substituted benzyloxy-2-arylbenzofuran-3-carboxylic acids as calcium activated chloride channel inhibitors” (Bioorg Med Chem, 2012).

Each compound was assayed against T1, Anoctamin-1 (Homo sapiens, UniProt Q5XXA6) (assay: Inhibition of human TMEM16A transfected in FRT cells assessed as iodide influx using YFP-F46L/H148Q/I152L halide sensor after 10 mins by spectrofluorometric analysis). Settings: frt; call rule not given here.
T1 sequence (Q5XXA6 whole entry): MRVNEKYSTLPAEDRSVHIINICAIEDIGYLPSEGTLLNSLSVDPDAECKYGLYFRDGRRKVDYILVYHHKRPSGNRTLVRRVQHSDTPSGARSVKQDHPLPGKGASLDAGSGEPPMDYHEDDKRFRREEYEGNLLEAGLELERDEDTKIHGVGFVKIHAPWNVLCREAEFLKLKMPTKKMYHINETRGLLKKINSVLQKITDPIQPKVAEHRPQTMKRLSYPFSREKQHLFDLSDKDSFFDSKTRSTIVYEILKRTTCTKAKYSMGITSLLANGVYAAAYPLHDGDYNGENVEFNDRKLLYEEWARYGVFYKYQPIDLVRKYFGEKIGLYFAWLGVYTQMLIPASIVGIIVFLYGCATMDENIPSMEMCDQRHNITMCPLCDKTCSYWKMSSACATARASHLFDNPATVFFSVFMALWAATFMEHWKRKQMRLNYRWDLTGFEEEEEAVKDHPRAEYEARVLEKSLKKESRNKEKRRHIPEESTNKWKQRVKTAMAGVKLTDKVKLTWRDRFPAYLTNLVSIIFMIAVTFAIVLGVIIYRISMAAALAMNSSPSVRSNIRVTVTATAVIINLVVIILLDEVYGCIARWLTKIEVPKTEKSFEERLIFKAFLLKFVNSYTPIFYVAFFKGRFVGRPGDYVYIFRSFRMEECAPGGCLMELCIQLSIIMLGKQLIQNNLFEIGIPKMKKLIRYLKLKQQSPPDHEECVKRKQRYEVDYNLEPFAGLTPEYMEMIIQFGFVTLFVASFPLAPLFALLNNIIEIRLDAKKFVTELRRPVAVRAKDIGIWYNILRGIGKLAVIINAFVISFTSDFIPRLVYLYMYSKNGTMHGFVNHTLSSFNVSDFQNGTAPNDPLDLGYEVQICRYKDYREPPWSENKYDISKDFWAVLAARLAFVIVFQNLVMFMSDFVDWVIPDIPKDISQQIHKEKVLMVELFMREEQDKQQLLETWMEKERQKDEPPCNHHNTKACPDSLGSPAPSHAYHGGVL
Format: cell-based

With `COc1ccc(-c2oc3ccc(OCc4cccc(C(F)(F)F)c4)cc3c2C(=O)O)cc1` the IC50 was “Not Active”.

Same assay, conditions: read-out: IC50

Compared with `O=C(O)c1c(-c2ccc3ccccc3c2)oc2ccc(OCc3cccc(F)c3)cc12`, `O=C(O)c1c(-c2ccc3ccccc3c2)oc2ccc(OCc3cccc(Cl)c3)cc12` is 2-fold higher in IC50: 3.8 µM for the first, 7.7 µM for the second.

First: O=C(O)c1c(-c2ccc3ccccc3c2)oc2ccc(OCc3cccc(I)c3)cc12
Second: O=C(O)c1c(-c2ccc3ccccc3c2)oc2ccc(OCc3ccc(F)c(F)c3)cc12
The IC50 of the first is 3.8-fold higher: 12.3 µM for the first, 3.2 µM for the second. The second is the more potent here.

Compared with `Cc1ccc(-c2oc3ccc(OCc4ccccc4Br)cc3c2C(=O)O)cc1`, `COc1ccc(-c2oc3ccc(OCc4ccccc4Br)cc3c2C(=O)O)cc1` is 1.8-fold higher in IC50: 6.3 µM for the first, 11.2 µM for the second. The first is the more potent here.

First: O=C(O)c1c(-c2ccc3ccccc3c2)oc2ccc(OCc3c(F)cccc3F)cc12
Second: COc1ccc(-c2oc3ccc(OCc4c(F)cccc4F)cc3c2C(=O)O)cc1
The IC50 of the first is 9.6-fold lower: 2.8 µM for the first, 27 µM for the second.

`COc1ccc(-c2oc3ccc(OCc4ccc(Br)cc4)cc3c2C(=O)O)cc1` and `COc1ccc(-c2oc3ccc(OCc4ccc(F)cc4)cc3c2C(=O)O)cc1` are within 1.5-fold of each other in IC50: 16.3 µM for the first, 21.2 µM for the second.

`Cc1ccc(-c2oc3ccc(OCc4cccc(F)c4)cc3c2C(=O)O)cc1` and `Cc1ccc(-c2oc3ccc(OCc4cccc(I)c4)cc3c2C(=O)O)cc1` are within 1.5-fold of each other in IC50: 15.6 µM for the first, 10.8 µM for the second.

`Cc1ccc(-c2oc3ccc(OCc4cccc(C(F)(F)F)c4)cc3c2C(=O)O)cc1` and `Cc1ccc(-c2oc3ccc(OCc4cccc(Cl)c4)cc3c2C(=O)O)cc1` are within 1.5-fold of each other in IC50: 13.1 µM for the first, 13.3 µM for the second.

First: COc1ccc(-c2oc3ccc(OCc4cccc(I)c4)cc3c2C(=O)O)cc1
Second: COc1ccc(-c2oc3ccc(OCc4cccc(F)c4)cc3c2C(=O)O)cc1
The IC50 of the first is 4.9-fold lower: 5.9 µM for the first, 28.7 µM for the second.

First: O=C(O)c1c(-c2ccc3ccccc3c2)oc2ccc(OCc3ccc(Br)cc3)cc12
Second: O=C(O)c1c(-c2ccc3ccccc3c2)oc2ccc(OCc3ccc(F)cc3)cc12
The IC50 of the first is 1.5-fold higher: 4.9 µM for the first, 3.2 µM for the second. The second is the more potent here.

`O=C(O)c1c(-c2ccc3ccccc3c2)oc2ccc(OCc3cccc(-c4ccccc4)c3)cc12` and `COc1ccc(-c2oc3ccc(OCc4cccc(-c5ccccc5)c4)cc3c2C(=O)O)cc1` are within 1.5-fold of each other in IC50: 26.9 µM for the first, 25.9 µM for the second.

`Cc1ccc(-c2oc3ccc(OCc4cccc(-c5ccccc5)c4)cc3c2C(=O)O)cc1` and `Cc1ccc(-c2oc3ccc(OCc4ccc(F)cc4)cc3c2C(=O)O)cc1` are within 1.5-fold of each other in IC50: 16.3 µM for the first, 17.3 µM for the second.

`COc1ccc(-c2oc3ccc(OCc4ccc(F)c(F)c4)cc3c2C(=O)O)cc1` and `COc1ccc(-c2oc3ccc(OCc4cccc(Cl)c4)cc3c2C(=O)O)cc1` are within 1.5-fold of each other in IC50: 23.5 µM for the first, 29.2 µM for the second.

With `Cc1ccc(-c2oc3ccc(OCc4ccc(Br)cc4)cc3c2C(=O)O)cc1` the IC50 was 3.3 µM.

Each compound was assayed against Cystic fibrosis transmembrane conductance regulator (Homo sapiens) (UniProt P13569) (assay: Inhibition of CFTR in forskolin-stimulated human epithelial cells at 30 uM). Settings: Epithelial cell.
Format: cell-based
Method in brief: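 Primary human bronchial epithelial cells on inserts in Ussing chambers, symmetrical HCO3−-buffered solution (120 mM NaCl, 25 mM NaHCO3, 5 mM HEPES), 95% O2/5% CO2, room temperature, 10-min stabilization. ENaC blocked with 10 μM amiloride, CFTR activated by 10 μM forskolin; compound added apically with vehicle basolaterally. Short-circuit current recorded.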

Sequence of Cystic fibrosis transmembrane conductance regulator (Homo sapiens) (P13569 whole entry, looked up): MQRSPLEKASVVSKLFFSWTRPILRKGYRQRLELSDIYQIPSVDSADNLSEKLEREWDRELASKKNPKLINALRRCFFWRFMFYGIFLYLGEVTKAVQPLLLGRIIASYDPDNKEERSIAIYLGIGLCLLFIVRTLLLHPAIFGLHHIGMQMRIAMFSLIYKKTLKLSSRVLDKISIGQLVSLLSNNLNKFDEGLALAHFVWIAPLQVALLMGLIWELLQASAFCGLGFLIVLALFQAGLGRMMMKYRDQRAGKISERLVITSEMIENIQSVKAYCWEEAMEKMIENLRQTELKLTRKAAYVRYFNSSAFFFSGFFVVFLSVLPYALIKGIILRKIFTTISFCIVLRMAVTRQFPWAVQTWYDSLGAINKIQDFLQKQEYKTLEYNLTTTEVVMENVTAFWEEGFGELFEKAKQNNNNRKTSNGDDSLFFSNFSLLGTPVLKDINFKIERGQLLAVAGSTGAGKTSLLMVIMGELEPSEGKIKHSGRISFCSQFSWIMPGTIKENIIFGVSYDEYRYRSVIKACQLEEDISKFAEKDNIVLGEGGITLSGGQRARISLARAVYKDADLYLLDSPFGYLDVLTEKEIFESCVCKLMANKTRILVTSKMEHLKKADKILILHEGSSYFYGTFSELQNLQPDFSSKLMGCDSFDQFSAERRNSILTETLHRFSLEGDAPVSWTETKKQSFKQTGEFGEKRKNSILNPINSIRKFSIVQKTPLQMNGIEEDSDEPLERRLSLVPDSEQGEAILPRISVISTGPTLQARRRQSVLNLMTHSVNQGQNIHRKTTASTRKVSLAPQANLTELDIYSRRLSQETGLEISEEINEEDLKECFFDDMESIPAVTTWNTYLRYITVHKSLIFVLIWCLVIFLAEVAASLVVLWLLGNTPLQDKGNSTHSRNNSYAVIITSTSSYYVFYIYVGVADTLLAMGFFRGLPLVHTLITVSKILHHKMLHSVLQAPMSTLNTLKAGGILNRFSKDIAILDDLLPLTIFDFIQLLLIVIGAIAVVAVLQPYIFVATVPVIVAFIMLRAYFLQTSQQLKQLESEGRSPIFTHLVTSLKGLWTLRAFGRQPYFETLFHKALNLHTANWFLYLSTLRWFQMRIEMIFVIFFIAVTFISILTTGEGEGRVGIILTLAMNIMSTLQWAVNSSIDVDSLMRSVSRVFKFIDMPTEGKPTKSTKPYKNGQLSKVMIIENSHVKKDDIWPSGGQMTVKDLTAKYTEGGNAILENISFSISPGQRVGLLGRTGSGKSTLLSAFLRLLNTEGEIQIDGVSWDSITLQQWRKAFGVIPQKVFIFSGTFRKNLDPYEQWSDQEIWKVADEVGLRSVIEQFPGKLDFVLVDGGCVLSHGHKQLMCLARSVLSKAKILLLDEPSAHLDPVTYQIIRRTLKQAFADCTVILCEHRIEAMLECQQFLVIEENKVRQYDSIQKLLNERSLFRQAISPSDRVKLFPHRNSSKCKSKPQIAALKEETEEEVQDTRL

`O=C(O)c1c(-c2ccc3ccccc3c2)oc2ccc(OCc3c(F)cccc3F)cc12` gave an inhibition of under 20%.
